Test results published in ChEMBL document CHEMBL4364329, “Prodrug Activation by a Viral Protease: Evaluating Combretastatin Peptide Hybrids To Selectively Target Infected Cells” (ACS Med Chem Lett, 2019).
Active and inactive are the calls of the source. No cut-off for these calls is given here. Non-standard residues stand in square brackets, D forms with d. Residues, ends and D or L forms follow the SMILES beside them. ξ: configuration not given here. *: point of attachment. X1 = COc1ccc(/C=C\c2cc(OC)c(OC)c(OC)c2)cc1N*; 2Abz = Nc1ccccc1C(=O)O; ξNle = CCCCC(N)C(=O)O; Bz = O=C(c1ccccc1)*

Experiments:
[1] = molecular target: Genome polyprotein (dengue virus type 2) (UniProt P29990); assay: Inhibition of Dengue virus serotype 2 NS2B-NS3 protease expressed in Escherichia coli BL21 lambda (DE3) cells at 250 uM preincubated with enzyme for 15 mins followed by 2-Abz-Nle-Lys-Arg-Arg-Ser-(3-NO2)-Tyr-NH2 FRET substrate addition measured for 15 mins by fluorescence analysis
HeLa = assay: Cytotoxicity against human HeLa cells harboring Dengue virus serotype 2 NS2B-NS3 protease assessed as reduction in cell viability after 72 hrs by cell titer blue assay; format: functional, cell-based
In short: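 DENV2 protease-expressing HeLa cells (DENV2proHeLa) were incubated with compound for 72 h. CC50 was determined from triplicate wells.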

Tubulin (Sus scrofa) = Tubulin (Sus scrofa) (UniProt P02554+P02550); assay: Inhibition of porcine tubulin polymerization at 10 uM preincubated at 37 degC for 30 mins followed by chilling to 0 degC and subsequent addition of GTP by microtiter plate based absorbance detection assay relative to control; format: protein assay
Tubulin (Sus scrofa), sequence (P02550 whole entry, looked up): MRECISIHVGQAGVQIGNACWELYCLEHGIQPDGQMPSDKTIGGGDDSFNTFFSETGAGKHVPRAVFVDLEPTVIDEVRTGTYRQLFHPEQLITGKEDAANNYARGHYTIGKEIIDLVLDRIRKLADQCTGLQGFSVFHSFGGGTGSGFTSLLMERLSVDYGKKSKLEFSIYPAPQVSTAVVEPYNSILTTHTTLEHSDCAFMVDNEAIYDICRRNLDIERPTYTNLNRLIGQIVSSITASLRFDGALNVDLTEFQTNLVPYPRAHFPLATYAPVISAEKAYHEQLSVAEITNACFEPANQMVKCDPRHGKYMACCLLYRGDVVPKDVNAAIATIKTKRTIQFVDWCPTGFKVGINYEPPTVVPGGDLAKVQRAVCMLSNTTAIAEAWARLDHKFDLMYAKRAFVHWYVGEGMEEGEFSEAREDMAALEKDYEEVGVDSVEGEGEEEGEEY
Tubulin (Sus scrofa), sequence (P02554 whole entry, looked up): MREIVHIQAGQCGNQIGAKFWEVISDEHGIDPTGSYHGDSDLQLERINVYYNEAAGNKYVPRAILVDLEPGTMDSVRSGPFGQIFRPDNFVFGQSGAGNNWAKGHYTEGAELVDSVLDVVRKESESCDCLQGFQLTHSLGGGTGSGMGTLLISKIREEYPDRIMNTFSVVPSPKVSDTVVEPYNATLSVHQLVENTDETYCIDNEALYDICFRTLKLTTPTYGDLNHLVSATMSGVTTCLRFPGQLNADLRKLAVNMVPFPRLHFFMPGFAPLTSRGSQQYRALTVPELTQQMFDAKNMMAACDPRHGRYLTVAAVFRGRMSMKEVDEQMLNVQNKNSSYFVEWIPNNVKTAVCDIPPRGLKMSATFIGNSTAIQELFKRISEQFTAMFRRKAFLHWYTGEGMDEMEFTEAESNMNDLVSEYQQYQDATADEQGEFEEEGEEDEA

[2] = test system: CCCCC(NC(=O)c1ccccc1N)C(=O)N[C@@H](CCCCN)C(=O)N[C@@H](CCCNC(=N)N)C(=O)N[C@@H](CCCNC(=N)N)C(=O)N[C@@H](CO)C(=O)N[C@@H](Cc1ccc(O)cc1)C(N)=O; assay: (§1) Substrate activity at Dengue virus serotype 2 NS2B-NS3 protease expressed in Escherichia coli BL21 lambda (DE3) cells assessed as Km for compound hydrolysis in TRIS buffer at pH 9 incubated for 10 mins at room temperature by Lineweaver-Burk plot analysis; format: ADME, dengue virus type 2
In short: (§2)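 Recombinant DENV NS2B-NS3 protease at 1 μM incubated with substrate from 100 μM up to 1 mM in pH 9 buffer for 10 min at room temperature. Triplicate wells. Km, vmax and kcat were derived from a Lineweaver–Burk plot.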

[3] = test system: COc1ccc(/C=C\c2cc(OC)c(OC)c(OC)c2)cc1NC(=O)CNC(=O)CNC(=O)[C@H](CCCNC(=N)N)NC(=O)[C@H](CCCNC(=N)N)NC(=O)c1ccccc1; assay: as §1; format: ADME, dengue virus type 2; in short: as §2
[4] = test system: COc1ccc(/C=C\c2cc(OC)c(OC)c(OC)c2)cc1NC(=O)CNC(=O)[C@H](CCCNC(=N)N)NC(=O)[C@H](CCCCN)NC(=O)c1ccccc1; assay: as §1; format: ADME, dengue virus type 2; in short: as §2
[5] = test system: COc1ccc(/C=C\c2cc(OC)c(OC)c(OC)c2)cc1NC(=O)CNC(=O)[C@H](CCCNC(=N)N)NC(=O)[C@H](CCCNC(=N)N)NC(=O)c1ccccc1; assay: as §1; format: ADME, dengue virus type 2; in short: as §2
[6] = test system: COc1ccc(/C=C\c2cc(OC)c(OC)c(OC)c2)cc1NC(=O)[C@H](C)NC(=O)[C@H](CCCNC(=N)N)NC(=O)[C@H](CCCNC(=N)N)NC(=O)c1ccccc1; assay: as §1; format: ADME, dengue virus type 2; in short: as §2

| Molecule | Activity (HeLa) | inhibition (Tubulin (Sus scrofa)) | also measured |
| --- | --- | --- | --- |
| N=C(N)NCCC[C@H](NC(=O)[C@H](CCCNC(=N)N)NC(=O)c1ccccc1)C(=O)O (Bz-Arg-Arg-OH) | – | – | inhibition [1]: 35% |
| COc1ccc(/C=C\c2cc(OC)c(OC)c(OC)c2)cc1NC(=O)CNC(=O)[C@H](CCCNC(=N)N)NC(=O)[C@H](CCCCN)NC(=O)c1ccccc1 | Toxic | -5.7% | – |
| COc1ccc(/C=C\c2cc(OC)c(OC)c(OC)c2)cc1NC(=O)CN | – | 61% | – |
| Genome polyprotein (Dengue virus 2 Thailand/16681/84) | – | – | Km [2]: 182 µM; Vmax [2]: 10.1 µM/min; kcat [2]: 0.168 s⁻¹; Km [3]: 144 µM; Vmax [3]: 4.69 µM/min; kcat [3]: 0.0782 s⁻¹; Km [4]: 173 µM; Vmax [4]: 2.14 µM/min; kcat [4]: 0.0357 s⁻¹; Km [5]: 225 µM; Vmax [5]: 6.18 µM/min; kcat [5]: 0.103 s⁻¹; Km [6]: 949 µM; Vmax [6]: 17 µM/min; kcat [6]: 0.284 s⁻¹ |
| COc1ccc(/C=C\c2cc(OC)c(OC)c(OC)c2)cc1O | Toxic | 60.3% | – |
| COc1ccc(/C=C\c2cc(OC)c(OC)c(OC)c2)cc1N | Toxic | 33.1% | – |
| COc1ccc(/C=C\c2cc(OC)c(OC)c(OC)c2)cc1NC(=O)CNC(=O)[C@H](CCCNC(=N)N)NC(=O)[C@H](CCCNC(=N)N)NC(=O)c1ccccc1 | Toxic | 26% | – |
| COc1ccc(/C=C\c2cc(OC)c(OC)c(OC)c2)cc1NC(=O)[C@H](C)N | – | 40.5% | – |
| COc1ccc(/C=C\c2cc(OC)c(OC)c(OC)c2)cc1NC(=O)[C@H](C)NC(=O)[C@H](CCCNC(=N)N)NC(=O)[C@H](CCCCN)NC(=O)c1ccccc1 | – | -4.9% | – |
| COc1ccc(/C=C\c2cc(OC)c(OC)c(OC)c2)cc1NC(=O)[C@H](C)NC(=O)[C@H](CCCNC(=N)N)NC(=O)[C@H](CCCNC(=N)N)NC(=O)c1ccccc1 | Toxic | 3.4% | – |
| COc1ccc(/C=C\c2cc(OC)c(OC)c(OC)c2)cc1NC(=O)CCNC(=O)[C@H](CCCNC(=N)N)NC(=O)[C@H](CCCNC(=N)N)NC(=O)c1ccccc1 | Toxic | 3.4% | – |
| COc1ccc(/C=C\c2cc(OC)c(OC)c(OC)c2)cc1NC(=O)[C@H](CO)NC(=O)[C@H](CCCNC(=N)N)NC(=O)[C@H](CCCNC(=N)N)NC(=O)c1ccccc1 | Toxic | 1.9% | – |
| CCCCC(NC(=O)c1ccccc1N)C(=O)N[C@@H](CCCCN)C(=O)N[C@@H](CCCNC(=N)N)C(=O)N[C@@H](CCCNC(=N)N)C(=O)N[C@@H](CO)C(=O)N[C@@H](Cc1ccc(O)cc1)C(N)=O (stereo partly drawn) (H-[2Abz][ξNle]KRRSY-NH2) | – | inactive | – |
| COc1ccc(/C=C\c2cc(OC)c(OC)c(OC)c2)cc1NC(=O)CNC(=O)CNC(=O)[C@H](CCCNC(=N)N)NC(=O)[C@H](CCCNC(=N)N)NC(=O)c1ccccc1 (Bz-RRGG-X1) | Toxic | 13.4% | – |
| N=C(N)NCCC[C@H](NC(=O)[C@H](CCCCN)NC(=O)c1ccccc1)C(=O)O (Bz-Lys-Arg-OH) | – | – | inhibition [1]: 12.2% |
| COc1ccc(/C=C\c2cc(OC)c(OC)c(OC)c2)cc1NC(=O)[C@H](CO)NC(=O)[C@H](CCCNC(=N)N)NC(=O)[C@H](CCCCN)NC(=O)c1ccccc1 | – | -4.2% | – |
